In ChEMBL document CHEMBL3244237, “Differences in antischistosomal and mutagenic properties between an isothiocyano- and an isocyanonitrodiphenylamine” (J Med Chem, 1977) one finds inhibition in vivo and Activity data, which are given here for 2 molecules.

The test system of series [1] is Schistosoma japonicum. The series can be described thus: Antischistosomal activity against Schistosoma japonicum infected mouse assessed as reduction in number of worms at 5 mg/kg, po single dose. Type of series: functional.
The subject of series [2] is Schistosoma japonicum. Kind of series: Antischistosomal activity against Schistosoma japonicum infected mouse assessed as reduction in number of worms at 7 mg/kg, po single dose. Type of series: functional.
Series [3] deals with Schistosoma japonicum. The series can be described thus: Antischistosomal activity against Schistosoma japonicum infected mouse assessed as reduction in number of worms at 10 mg/kg, po single dose. Type of series: functional.
Series [4] relates to Schistosoma japonicum. Kind of series: Antischistosomal activity against Schistosoma japonicum infected mouse assessed as reduction in number of worms at 20 mg/kg, po single dose. Type of series: functional.
Series [5] deals with Schistosoma japonicum. The series can be described thus: Antischistosomal activity against Schistosoma japonicum infected mouse assessed as mouse with parasital cures at 5 mg/kg, po single dose. Type of series: functional.
Series [6] has as its system Schistosoma japonicum. Kind of series: Antischistosomal activity against Schistosoma japonicum infected mouse assessed as mouse with parasital cures at 7 mg/kg, po single dose. Type of series: functional.
For series [7], the system named is Schistosoma japonicum. The series can be described thus: Antischistosomal activity against Schistosoma japonicum infected mouse assessed as mouse with parasital cures at 10 mg/kg, po single dose. Type of series: functional.
Series [8] concerns Schistosoma japonicum. Kind of series: Antischistosomal activity against Schistosoma japonicum infected mouse assessed as mouse with parasital cures at 20 mg/kg, po single dose. Type of series: functional.
The subject of series [9] is Salmonella typhimurium. The series can be described thus: Mutagenic activity in Salmonella typhimurium TA-100 at 5 nmol/plate by Ames test. Type of series: toxicity, organism-based. Particulars: salmonella enterica subsp. enterica serovar typhimurium. For orientation: The Ames test detects mutagens through reverse mutation in bacteria.
In series [10] the test system is Salmonella typhimurium. The series can be described thus: Mutagenic activity in Salmonella typhimurium TA-100 at 16 nmol/plate by Ames test. Particulars: salmonella enterica subsp. enterica serovar typhimurium. Type of series: toxicity, organism-based.
For series [11], the system named is Salmonella typhimurium. Kind of series: Mutagenic activity in Salmonella typhimurium TA-100 at 53 nmol/plate by Ames test. Type of series: toxicity, organism-based. Particulars: salmonella enterica subsp. enterica serovar typhimurium.
Series [12] deals with Salmonella typhimurium. Kind of series: Mutagenic activity in Salmonella typhimurium TA-100 at 158 nmol/plate by Ames test. Type of series: toxicity, organism-based. Particulars: salmonella enterica subsp. enterica serovar typhimurium.
In series [13] the test system is Salmonella typhimurium. Kind of series: Mutagenic activity in Salmonella typhimurium TA-100 at 5 nmol/plate by Ames test in presence of rat liver microsomes S9 fraction. Particulars: salmonella enterica subsp. enterica serovar typhimurium. Type of series: toxicity, organism-based.
The test system of series [14] is Salmonella typhimurium. The series can be described thus: Mutagenic activity in Salmonella typhimurium TA-100 at 16 nmol/plate by Ames test in presence of rat liver microsomes S9 fraction. Type of series: toxicity, organism-based. Particulars: salmonella enterica subsp. enterica serovar typhimurium.
Series [15] concerns Salmonella typhimurium. Kind of series: Mutagenic activity in Salmonella typhimurium TA-100 at 53 nmol/plate by Ames test in presence of rat liver microsomes S9 fraction. Type of series: toxicity, organism-based. Particulars: salmonella enterica subsp. enterica serovar typhimurium.
Series [16] has as its system Salmonella typhimurium. The series can be described thus: Mutagenic activity in Salmonella typhimurium TA-100 at 158 nmol/plate by Ames test in presence of rat liver microsomes S9 fraction. Type of series: toxicity, organism-based. Particulars: salmonella enterica subsp. enterica serovar typhimurium.
The test system of series [17] is Salmonella typhimurium. Kind of series: Mutagenic activity in Salmonella typhimurium TA-98 at 5 nmol/plate by Ames test. Type of series: toxicity, organism-based. Particulars: salmonella enterica subsp. enterica serovar typhimurium.
Series [18] has as its system Salmonella typhimurium. The series can be described thus: Mutagenic activity in Salmonella typhimurium TA-98 at 16 nmol/plate by Ames test. Type of series: toxicity, organism-based. Particulars: salmonella enterica subsp. enterica serovar typhimurium.
For series [19], the system named is Salmonella typhimurium. Kind of series: Mutagenic activity in Salmonella typhimurium TA-98 at 53 nmol/plate by Ames test. Type of series: toxicity, organism-based. Particulars: salmonella enterica subsp. enterica serovar typhimurium.
Series [20] has as its system Salmonella typhimurium. The series can be described thus: Mutagenic activity in Salmonella typhimurium TA-98 at 158 nmol/plate by Ames test. Type of series: toxicity, organism-based. Particulars: salmonella enterica subsp. enterica serovar typhimurium.
Series [21] concerns Salmonella typhimurium. Kind of series: Mutagenic activity in Salmonella typhimurium TA-98 at 5 nmol/plate by Ames test in presence of rat liver microsomes S9 fraction. Particulars: salmonella enterica subsp. enterica serovar typhimurium. Type of series: toxicity, organism-based.
The subject of series [22] is Salmonella typhimurium. The series can be described thus: Mutagenic activity in Salmonella typhimurium TA-98 at 16 nmol/plate by Ames test in presence of rat liver microsomes S9 fraction. Type of series: toxicity, organism-based. Particulars: salmonella enterica subsp. enterica serovar typhimurium.
In series [23] the test system is Salmonella typhimurium. The series can be described thus: Mutagenic activity in Salmonella typhimurium TA-98 at 53 nmol/plate by Ames test in presence of rat liver microsomes S9 fraction. Type of series: toxicity, organism-based. Particulars: salmonella enterica subsp. enterica serovar typhimurium.
Series [24] deals with Salmonella typhimurium. The series can be described thus: Mutagenic activity in Salmonella typhimurium TA-98 at 158 nmol/plate by Ames test in presence of rat liver microsomes S9 fraction. Particulars: salmonella enterica subsp. enterica serovar typhimurium. Type of series: toxicity, organism-based.
Series [25] relates to Schistosoma japonicum. The series can be described thus: Antischistosomal activity against Schistosoma japonicum infected mouse assessed as reduction in number of worms at 50 mg/kg, po single dose. Type of series: functional.
Series [26] deals with Schistosoma japonicum. The series can be described thus: Antischistosomal activity against Schistosoma japonicum infected mouse assessed as reduction in number of worms at 125 mg/kg, po single dose. Type of series: functional.
For series [27], the system named is Schistosoma japonicum. Kind of series: Antischistosomal activity against Schistosoma japonicum infected mouse assessed as reduction in number of worms at 250 mg/kg, po single dose. Type of series: functional.
Series [28] concerns Schistosoma japonicum. Kind of series: Antischistosomal activity against Schistosoma japonicum infected mouse assessed as reduction in number of worms at 500 mg/kg, po single dose. Type of series: functional.
Series [29] concerns Schistosoma japonicum. The series can be described thus: Antischistosomal activity against Schistosoma japonicum infected mouse assessed as mouse with parasital cures at 50 mg/kg, po single dose. Type of series: functional.
Series [30] has as its system Schistosoma japonicum. Kind of series: Antischistosomal activity against Schistosoma japonicum infected mouse assessed as mouse with parasital cures at 125 mg/kg, po single dose. Type of series: functional.
Series [31] relates to Schistosoma japonicum. Kind of series: Antischistosomal activity against Schistosoma japonicum infected mouse assessed as mouse with parasital cures at 250 mg/kg, po single dose. Type of series: functional.
Series [32] has as its system Schistosoma japonicum. Kind of series: Antischistosomal activity against Schistosoma japonicum infected mouse assessed as mouse with parasital cures at 500 mg/kg, po single dose. Type of series: functional.
Series [33] has as its system Salmonella typhimurium. The series can be described thus: Mutagenic activity in Salmonella typhimurium TA-100 at 17 nmol/plate by Ames test. Type of series: toxicity, organism-based. Particulars: salmonella enterica subsp. enterica serovar typhimurium. In a few lines:
(§1)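 Ames plate-incorporation assay in Salmonella typhimurium TA-98 or TA-100 without rat liver S9. Compound was dissolved in Me2SO, with final Me2SO held at 0.1 mL per 15 mL medium on every plate, controls included. The top level tested was near that giving 10% growth inhibition. Read-out was revertant count in excess of solvent controls.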

Series [34] relates to Salmonella typhimurium. Kind of series: Mutagenic activity in Salmonella typhimurium TA-100 at 60 nmol/plate by Ames test. Particulars: salmonella enterica subsp. enterica serovar typhimurium. Type of series: toxicity, organism-based. Summed up:
as §1

Series [35] concerns Salmonella typhimurium. Kind of series: Mutagenic activity in Salmonella typhimurium TA-100 at 17 nmol/plate by Ames test in presence of rat liver microsomes S9 fraction. Type of series: toxicity, organism-based. Particulars: salmonella enterica subsp. enterica serovar typhimurium. In a few lines:
(§2)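 Ames plate-incorporation assay in Salmonella typhimurium TA-98 or TA-100 with rat liver microsomal S9 fraction. Compound was dissolved in Me2SO, with final Me2SO held at 0.1 mL per 15 mL medium on every plate, controls included. The top level tested was near that giving 10% growth inhibition. Read-out was revertant count in excess of solvent controls.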

The subject of series [36] is Salmonella typhimurium. The series can be described thus: Mutagenic activity in Salmonella typhimurium TA-100 at 60 nmol/plate by Ames test in presence of rat liver microsomes S9 fraction. Particulars: salmonella enterica subsp. enterica serovar typhimurium. Type of series: toxicity, organism-based. In a few lines:
as §2

For series [37], the system named is Salmonella typhimurium. Kind of series: Mutagenic activity in Salmonella typhimurium TA-98 at 17 nmol/plate by Ames test. Type of series: toxicity, organism-based. Particulars: salmonella enterica subsp. enterica serovar typhimurium. In a few lines: as §1
Series [38] deals with Salmonella typhimurium. Kind of series: Mutagenic activity in Salmonella typhimurium TA-98 at 60 nmol/plate by Ames test. Type of series: toxicity, organism-based. Particulars: salmonella enterica subsp. enterica serovar typhimurium. In a few lines: as §1
The subject of series [39] is Salmonella typhimurium. Kind of series: Mutagenic activity in Salmonella typhimurium TA-98 at 17 nmol/plate by Ames test in presence of rat liver microsomes S9 fraction. Type of series: toxicity, organism-based. Particulars: salmonella enterica subsp. enterica serovar typhimurium. Summed up: as §2
Series [40] concerns Salmonella typhimurium. Kind of series: Mutagenic activity in Salmonella typhimurium TA-98 at 60 nmol/plate by Ames test in presence of rat liver microsomes S9 fraction. Type of series: toxicity, organism-based. Particulars: salmonella enterica subsp. enterica serovar typhimurium. In a few lines: as §2

As a reminder, the inhibition in vivo is the drop in the measured response relative to a control, in per cent. As to `O=[N+]([O-])c1ccc(Nc2ccc(N=C=S)cc2)cc1` [AMOSCANATE], in the series with Schistosoma japonicum [1], the inhibition in vivo at 5 mg/kg is 68%. Also, the inhibition in vivo at 7 mg/kg in the series on Schistosoma japonicum [2] was found to be 82%. Further, in the series on Schistosoma japonicum [3], the inhibition in vivo at 10 mg/kg is 99%. Further, in the series with Schistosoma japonicum [4], the inhibition in vivo at 20 mg/kg amounted to 100%. For the same molecule, the Activity in the series with Schistosoma japonicum [5] was 14%; with Schistosoma japonicum [6], 25%; with Schistosoma japonicum [7], 92%; with Schistosoma japonicum [8] it was 100%; in the series on Salmonella typhimurium [9], “Non-toxic”; in the series with Salmonella typhimurium [10], “Non-toxic”. Further, the Activity entry in the series with Salmonella typhimurium [11], with Salmonella typhimurium [12], with Salmonella typhimurium [13], in the series with Salmonella typhimurium [14], in the series on Salmonella typhimurium [15] and in the series with Salmonella typhimurium [16] was “Non-toxic” in each case. Moreover, the Activity result with Salmonella typhimurium [17], in the series on Salmonella typhimurium [18], in the series with Salmonella typhimurium [19], in the series with Salmonella typhimurium [20], in the series with Salmonella typhimurium [21] and in the series with Salmonella typhimurium [22] was “Non-toxic” each time. Moreover, the Activity entry in the series with Salmonella typhimurium [23] and in the series with Salmonella typhimurium [24] was “Non-toxic” in each case.

Take `O=C=Nc1ccc(Nc2ccc([N+](=O)[O-])cc2)cc1`: in the series with Schistosoma japonicum [25], the inhibition in vivo at 50 mg/kg stood at 0%. Moreover, the inhibition in vivo at 125 mg/kg in the series on Schistosoma japonicum [26] was found to be 0%. Besides, the inhibition in vivo at 250 mg/kg in the series on Schistosoma japonicum [27] amounted to 0%. The inhibition in vivo at 500 mg/kg in the series with Schistosoma japonicum [28] worked out at 0%. Further, the Activity in the series with Schistosoma japonicum [29] is 0%; in the series with Schistosoma japonicum [30] it was 0%; in the series with Schistosoma japonicum [31] it was 0%; with Schistosoma japonicum [32] it was 0%; with Salmonella typhimurium [33] it was “Toxic”; in the series with Salmonella typhimurium [34], “Toxic”. Further, the Activity result in the series with Salmonella typhimurium [35], with Salmonella typhimurium [36], in the series with Salmonella typhimurium [37], with Salmonella typhimurium [38], in the series with Salmonella typhimurium [39] and in the series with Salmonella typhimurium [40] was “Toxic” in each case.
